According to ChEMBL document CHEMBL4665761, “Optimizing the Benefit/Risk of Acetyl-CoA Carboxylase Inhibitors through Liver Targeting” (J Med Chem, 2020):
In brackets after ≈: the same amount, converted by molar mass. Each block holds one compound with its values, some of them ahead of it.

How the values were obtained:
[1] = AUC (0 to 24 hrs) in Wistar-Hannover rat plasma at 4 mg/kg, po and measured up to 24 hrs by LC/MS-MS analysis; type: ADME, organism-based; set-up: route oral, dose 4 mg/kg, time <=24
Procedure, shortened: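 Male Wistar-Hannover rats (240–350 g), housed singly after 1 week of acclimation, were dosed orally. AUC0–24 came from plasma concentration–time data by the linear trapezoidal rule, averaged for n = 2. Lower detection limit was 1 ng/mL.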

[2] = Tmax in Wistar-Hannover rat plasma at 4 mg/kg, po and measured up to 24 hrs by LC/MS-MS analysis; type: ADME, organism-based
Procedure, shortened: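 Plasma concentration–time data, n = 2, averaged. Cmax and Tmax read directly from the data. AUC0–24 by the linear trapezoidal rule. F calculated as dose-normalized AUC PO/IV.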

[3] = Drug uptake in Wistar-Hannover rat liver at 30 mg/kg, po after 6 hrs by LC/MS-MS analysis; type: ADME, organism-based; settings: read-out: Drug uptake
Procedure, shortened: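 Male Wistar-Hannover rats, n = 2 or 3, given an oral suspension in 0.5% methyl cellulose with 0.1% Tween 80; one compound was dosed as the HCl salt. Total plasma and liver concentrations were measured 6 h post-dose. Kp = liver/plasma total concentration. Kpu,u uses fu values from equilibrium dialysis.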

[4] = target: UDP-glucuronosyltransferase 1A6 (Homo sapiens, UniProt P19224); test: Inhibition of UGT1A6 in human liver microsomes incubated for 90 mins in presence of UDPGA by LC-MS/MS analysis; type: ADME
[5] = Thermodynamic solubility of the compound at pH 1.2 after 24 hrs; type: physicochemical; settings: buffer, read-out: Therm_solubility
[6] = target: UDP-glucuronosyltransferase 2B7 (Homo sapiens, UniProt P16662); test: Inhibition of UGT2B7 in human liver microsomes incubated for 60 mins in presence of UDPGA by LC-MS/MS analysis; type: ADME
[7] = Fraction unbound in human plasma by equilibrium dialysis method; type: ADME, cell-free
[8] = Fraction unbound in monkey liver by equilibrium dialysis method; type: ADME, tissue-based, Macaca mulatta; settings: rhesus monkey
Procedure, shortened: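 Fraction unbound in plasma and liver tissue was determined by equilibrium dialysis.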

[9] = target: Cytochrome P450 2D6 (Homo sapiens, UniProt P10635); test: inhibition of CYP2D6 in human liver microsomes; type: ADME
[10] = target: Acetyl-CoA carboxylase 1 (Rattus norvegicus, UniProt P11497); test: Inhibition of rat ACC1 using acetyl-CoA as substrate incubated for 20 mins in presence of [14C]O3 by liquid scintillation counting method
Procedure, shortened: (§1)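 Radioenzymatic assay with purified ACC isozymes, measuring [14C]-bicarbonate incorporation into [14C]-malonyl-CoA. Mode of inhibition taken from substrate concentration-dependence experiments varying ATP or carbonate. IC50 dose-response run at saturating ATP.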

[11] = test system: CHO; test: Genotoxicity in CHO cells in presence of (aroclor-induced rat liver S9 fraction/NADPH by micronucleus test; type: toxicity, cell-based, Cricetulus griseus; settings: chinese hamster
Procedure, shortened: (§2)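 In vitro micronucleus assay in Chinese hamster ovary or TK6 cells, run with and without metabolic activation by aroclor-induced rat liver S9 fraction plus NADPH.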

[12] = Genotoxicity in Salmonella typhimurium TA1535 by Ames test; type: toxicity; settings: salmonella enterica subsp. enterica serovar typhimurium
Procedure, shortened: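 Ames test in Salmonella strains TA98, TA100, TA1535 and TA1537, run with and without aroclor-induced rat liver S9 plus NADPH.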

[13] = target: Bile salt export pump (Homo sapiens, UniProt O95342); test: Inhibition of human BSEP expressed in baculovirus infected Hi5 insect cells in presence of taurocholic acid by LC-MS/MS analysis
[14] = target: Acetyl-CoA carboxylase 2 (Homo sapiens, UniProt O00763); test: Uncompetitive inhibition of human ACC2 incubated for 15 mins in presence of ATP by Line weaver-Burk plot analysis; procedure, shortened: as §1
[15] = target: NTCP (Homo sapiens, UniProt Q14973); test: Substrate activity at human NTCP stably expressed in HEK293 cells assessed as ratio of total to passive cellular uptake at 1 uM incubated for 0.5 to 4 mins by LC/MS-MS analysis; type: cell-based; settings: HEK293 cells stably expressing human NTCP, time 0.5-4 min
Procedure, shortened: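 HEK293 cells stably transfected with the transporter, plus wild-type cells, grown to confluence in DMEM with 10% heat-inactivated FBS and 5 µg/mL blasticidin. Washed with HBSS/20 mM HEPES, pH 7.4, then incubated with compound at 37 °C for 0.5–4.0 min. Cells washed ice-cold, lysed in MeOH for LC-MS/MS, uptake normalized to BCA protein. Ratio = transfected/wild-type uptake, averaged over time points.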

[16] = target: Cytochrome P450 2C8 (Homo sapiens, UniProt P10632); test: inhibition of CYP2C8 in human liver microsomes; type: ADME
[17] = test system: Rattus norvegicus; test: Effect on triglyceride accumulation in Sprague-Dawley rat high fat dietary model at 1 mg/kg, po assessed as reduction in triglyceride level after 42 days by XPT clinical analyzer; type: functional; set-up: scale not given: the % may be the effect or the level left; settings: time 42 day
Procedure, shortened: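 High-fat-diet-fed Sprague-Dawley rats dosed orally for 42 days, with chow-fed and vehicle controls, n = 10 per group. Read-out is hepatic triglyceride, reported as mean ± SEM.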

[18] = Half life in cynomolgus monkey plasma at 1 mg/kg, iv and measured up to 72 hrs by LC/MS-MS analysis; type: ADME, organism-based, Macaca fascicularis
Procedure, shortened: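 Cynomolgus monkeys dosed 1 mg/kg IV as the tris salt in 2% N-methylpyrrolidone/98% sulfobutylether-β-cyclodextrin (12.5%) in 50 mM TRIS, pH 8.0, or PO as the tris salt. Plasma was analysed by LC-MS/MS, n = 2. CL = IV dose/AUC; Vss = dose/(AUC × elimination rate constant); Cmax taken from observed data.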

[19] = target: Cytochrome P450 2C19 (Homo sapiens, UniProt P33261); test: inhibition of CYP2C19 in human liver microsomes; type: ADME
[20] = test system: TK6; test: Genotoxicity in human TK6 cells by micronucleus test; type: toxicity, cell-based; procedure, shortened: as §2
[21] = target: Cytochrome P450 1A2 (Homo sapiens, UniProt P05177); test: Activation of CYP1A2 in human hepatocytes at 0.5 to 200 uM; type: ADME, cell-based, Hepatocyte; settings: dose 0.5-200 µM
[22] = Unbound plasma concentration in Sprague-Dawley rat at 300 mg/kg, po; type: ADME, organism-based; settings: in vivo
Procedure, shortened: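 Sprague-Dawley rats given a single oral dose in 0.5% methyl cellulose vehicle. Unbound plasma concentration measured at 300 mg/kg.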

[23] = target: Solute carrier organic anion transporter family member 1B1 (Homo sapiens, UniProt Q9Y6L6); test: Inhibition of human OATP1B1 expressed in HEK293 cells n presence of rosuvastatin; type: cell-based
[24] = Ratio of drug uptake in Wistar-Hannover rat unbound liver to plasma concentration at 10 mg/kg, po after 6 hrs by LC/MS-MS analysis; type: ADME, organism-based; settings: other tissue
Procedure, shortened: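 Male Wistar-Hannover rats (n = 2 or 3) dosed orally as a suspension in 0.5% methyl cellulose with 0.1% Tween 80. Total plasma and liver concentrations taken 6 h post-dose. Converted to unbound values using fraction unbound in plasma and liver from equilibrium dialysis. Kpu,u = ratio of mean free liver to free plasma concentration.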

[25] = target: Voltage-gated inwardly rectifying potassium channel KCNH2 (Homo sapiens, UniProt Q12809); test: Inhibition of human ERG at 100 uM
[26] = Drug recovery in bile duct-cannulated Wistar-Hannover rat bile at 1 mg/kg, iv and measured up to 24 hrs by LC/MS-MS analysis; type: ADME, organism-based; settings: read-out: Drug recovery
Procedure, shortened: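 Rats received a 1 mg/kg IV dose. Bile was pooled over 0–24 h and analysed for unchanged parent.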

Sequence of UDP-glucuronosyltransferase 2B7 (P16662 whole entry): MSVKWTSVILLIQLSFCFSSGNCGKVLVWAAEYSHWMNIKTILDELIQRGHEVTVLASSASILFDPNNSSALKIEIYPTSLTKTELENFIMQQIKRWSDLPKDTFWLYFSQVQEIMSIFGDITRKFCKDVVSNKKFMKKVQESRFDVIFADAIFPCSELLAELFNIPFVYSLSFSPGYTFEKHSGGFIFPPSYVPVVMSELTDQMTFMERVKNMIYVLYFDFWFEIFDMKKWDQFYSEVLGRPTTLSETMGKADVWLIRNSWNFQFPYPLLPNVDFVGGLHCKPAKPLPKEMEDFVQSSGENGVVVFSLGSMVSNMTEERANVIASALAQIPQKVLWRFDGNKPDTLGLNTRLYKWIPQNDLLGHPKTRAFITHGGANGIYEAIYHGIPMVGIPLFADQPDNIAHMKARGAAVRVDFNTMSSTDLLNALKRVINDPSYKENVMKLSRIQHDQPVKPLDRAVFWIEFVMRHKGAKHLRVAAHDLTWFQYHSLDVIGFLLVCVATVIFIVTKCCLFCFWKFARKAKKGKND
Sequence of Solute carrier organic anion transporter family member 1B1 (Q9Y6L6 whole entry): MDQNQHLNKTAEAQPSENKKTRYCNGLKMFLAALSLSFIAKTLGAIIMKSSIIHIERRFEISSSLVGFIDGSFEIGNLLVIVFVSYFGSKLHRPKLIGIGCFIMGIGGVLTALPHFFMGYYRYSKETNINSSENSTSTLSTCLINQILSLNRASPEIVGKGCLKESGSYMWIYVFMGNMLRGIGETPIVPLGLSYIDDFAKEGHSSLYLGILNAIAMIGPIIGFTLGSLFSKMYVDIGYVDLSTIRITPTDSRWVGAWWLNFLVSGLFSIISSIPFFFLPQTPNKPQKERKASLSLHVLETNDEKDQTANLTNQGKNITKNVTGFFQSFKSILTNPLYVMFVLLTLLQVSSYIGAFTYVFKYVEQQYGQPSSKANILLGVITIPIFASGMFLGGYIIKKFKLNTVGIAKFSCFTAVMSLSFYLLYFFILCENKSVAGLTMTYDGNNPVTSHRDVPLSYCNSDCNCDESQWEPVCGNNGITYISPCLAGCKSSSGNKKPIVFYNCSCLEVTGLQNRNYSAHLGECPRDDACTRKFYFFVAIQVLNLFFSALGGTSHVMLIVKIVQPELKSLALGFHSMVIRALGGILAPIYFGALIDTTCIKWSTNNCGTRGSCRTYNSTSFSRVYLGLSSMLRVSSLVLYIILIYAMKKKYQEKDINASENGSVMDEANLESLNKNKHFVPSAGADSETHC
Sequence of Cytochrome P450 2C19 (P33261 whole entry): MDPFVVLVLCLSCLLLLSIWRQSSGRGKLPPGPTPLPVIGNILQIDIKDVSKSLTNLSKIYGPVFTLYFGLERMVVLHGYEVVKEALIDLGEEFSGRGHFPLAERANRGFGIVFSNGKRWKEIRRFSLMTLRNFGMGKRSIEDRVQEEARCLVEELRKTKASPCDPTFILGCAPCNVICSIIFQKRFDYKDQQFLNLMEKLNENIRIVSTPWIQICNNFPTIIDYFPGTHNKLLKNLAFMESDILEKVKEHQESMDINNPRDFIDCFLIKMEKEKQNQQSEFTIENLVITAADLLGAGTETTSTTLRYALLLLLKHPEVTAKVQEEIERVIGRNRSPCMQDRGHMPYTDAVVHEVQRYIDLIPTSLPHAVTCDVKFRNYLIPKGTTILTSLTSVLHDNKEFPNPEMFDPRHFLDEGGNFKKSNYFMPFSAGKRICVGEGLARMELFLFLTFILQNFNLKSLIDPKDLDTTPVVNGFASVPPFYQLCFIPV
Sequence of Bile salt export pump (O95342 whole entry): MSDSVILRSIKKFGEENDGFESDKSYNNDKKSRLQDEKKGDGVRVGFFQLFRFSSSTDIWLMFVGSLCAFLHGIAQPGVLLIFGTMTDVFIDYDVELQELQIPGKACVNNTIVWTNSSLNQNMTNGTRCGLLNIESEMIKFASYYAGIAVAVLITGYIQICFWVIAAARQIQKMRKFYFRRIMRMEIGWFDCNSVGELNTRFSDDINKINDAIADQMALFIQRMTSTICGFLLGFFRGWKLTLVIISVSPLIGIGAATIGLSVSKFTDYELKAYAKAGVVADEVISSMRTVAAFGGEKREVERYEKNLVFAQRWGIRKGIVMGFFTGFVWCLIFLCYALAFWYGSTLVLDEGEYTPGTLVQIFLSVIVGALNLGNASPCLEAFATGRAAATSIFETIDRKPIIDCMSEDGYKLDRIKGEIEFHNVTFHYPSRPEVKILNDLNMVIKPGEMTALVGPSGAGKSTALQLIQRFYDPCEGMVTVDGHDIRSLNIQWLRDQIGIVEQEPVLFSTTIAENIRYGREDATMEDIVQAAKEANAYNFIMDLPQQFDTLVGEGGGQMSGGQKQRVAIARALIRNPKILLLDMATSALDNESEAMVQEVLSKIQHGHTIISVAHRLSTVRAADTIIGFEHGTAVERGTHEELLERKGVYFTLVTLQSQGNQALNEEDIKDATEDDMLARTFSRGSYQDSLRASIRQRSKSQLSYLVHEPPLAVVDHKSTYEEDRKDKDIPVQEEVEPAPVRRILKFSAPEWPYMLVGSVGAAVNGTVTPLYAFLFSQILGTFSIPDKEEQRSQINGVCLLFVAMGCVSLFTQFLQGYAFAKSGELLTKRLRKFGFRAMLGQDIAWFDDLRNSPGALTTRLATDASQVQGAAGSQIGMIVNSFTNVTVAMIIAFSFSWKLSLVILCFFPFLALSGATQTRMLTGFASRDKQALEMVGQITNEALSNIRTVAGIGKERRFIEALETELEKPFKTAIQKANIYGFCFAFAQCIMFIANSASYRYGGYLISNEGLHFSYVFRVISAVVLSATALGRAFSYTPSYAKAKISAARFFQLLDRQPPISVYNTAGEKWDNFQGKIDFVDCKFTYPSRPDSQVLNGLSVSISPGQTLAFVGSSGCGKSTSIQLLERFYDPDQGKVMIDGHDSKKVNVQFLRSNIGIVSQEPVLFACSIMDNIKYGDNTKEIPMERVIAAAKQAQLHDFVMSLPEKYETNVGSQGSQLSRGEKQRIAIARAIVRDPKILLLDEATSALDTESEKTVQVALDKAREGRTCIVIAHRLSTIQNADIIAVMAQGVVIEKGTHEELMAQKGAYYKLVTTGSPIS
Sequence of Voltage-gated inwardly rectifying potassium channel KCNH2 (Q12809 whole entry): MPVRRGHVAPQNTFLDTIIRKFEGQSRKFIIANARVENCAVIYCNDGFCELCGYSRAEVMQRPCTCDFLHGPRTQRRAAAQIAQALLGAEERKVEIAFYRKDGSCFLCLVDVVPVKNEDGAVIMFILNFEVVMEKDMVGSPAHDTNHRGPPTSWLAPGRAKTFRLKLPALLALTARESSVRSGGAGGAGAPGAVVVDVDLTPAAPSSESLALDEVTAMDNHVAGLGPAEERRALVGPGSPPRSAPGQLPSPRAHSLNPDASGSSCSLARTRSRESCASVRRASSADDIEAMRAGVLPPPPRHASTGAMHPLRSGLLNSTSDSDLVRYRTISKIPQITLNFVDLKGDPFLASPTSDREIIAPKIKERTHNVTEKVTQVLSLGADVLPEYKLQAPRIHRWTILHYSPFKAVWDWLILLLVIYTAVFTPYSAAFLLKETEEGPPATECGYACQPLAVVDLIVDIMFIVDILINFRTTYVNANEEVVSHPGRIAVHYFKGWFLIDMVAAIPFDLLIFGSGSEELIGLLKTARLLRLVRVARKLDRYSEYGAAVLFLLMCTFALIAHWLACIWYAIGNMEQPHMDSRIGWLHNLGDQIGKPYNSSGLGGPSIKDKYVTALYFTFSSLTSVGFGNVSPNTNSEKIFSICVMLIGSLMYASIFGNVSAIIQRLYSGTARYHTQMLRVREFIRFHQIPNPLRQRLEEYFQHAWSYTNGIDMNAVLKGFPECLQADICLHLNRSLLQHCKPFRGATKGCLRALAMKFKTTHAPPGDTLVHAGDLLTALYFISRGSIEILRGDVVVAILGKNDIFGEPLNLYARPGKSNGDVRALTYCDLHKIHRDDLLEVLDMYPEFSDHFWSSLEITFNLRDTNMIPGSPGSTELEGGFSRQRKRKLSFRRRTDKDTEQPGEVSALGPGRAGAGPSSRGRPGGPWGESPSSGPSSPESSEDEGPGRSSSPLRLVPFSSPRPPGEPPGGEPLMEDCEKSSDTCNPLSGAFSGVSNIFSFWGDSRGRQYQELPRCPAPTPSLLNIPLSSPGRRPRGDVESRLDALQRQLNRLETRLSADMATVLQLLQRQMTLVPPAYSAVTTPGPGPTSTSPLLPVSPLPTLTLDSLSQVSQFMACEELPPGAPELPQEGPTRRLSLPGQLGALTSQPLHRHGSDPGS
Sequence of Cytochrome P450 2D6 (P10635 whole entry): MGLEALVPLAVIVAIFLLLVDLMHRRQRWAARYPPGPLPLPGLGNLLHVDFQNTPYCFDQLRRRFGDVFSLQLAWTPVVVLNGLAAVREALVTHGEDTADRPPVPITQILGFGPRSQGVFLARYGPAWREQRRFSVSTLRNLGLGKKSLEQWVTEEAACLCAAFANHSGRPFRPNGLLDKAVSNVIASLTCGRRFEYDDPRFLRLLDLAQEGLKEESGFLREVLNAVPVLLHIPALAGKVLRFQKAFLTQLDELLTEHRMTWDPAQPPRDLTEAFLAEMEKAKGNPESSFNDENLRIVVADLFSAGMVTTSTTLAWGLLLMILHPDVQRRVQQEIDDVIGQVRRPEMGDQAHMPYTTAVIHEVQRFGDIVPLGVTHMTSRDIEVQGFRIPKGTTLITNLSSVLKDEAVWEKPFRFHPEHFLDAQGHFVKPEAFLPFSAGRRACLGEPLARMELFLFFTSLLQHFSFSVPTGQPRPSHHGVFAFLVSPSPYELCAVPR
Sequence of NTCP (Q14973 whole entry): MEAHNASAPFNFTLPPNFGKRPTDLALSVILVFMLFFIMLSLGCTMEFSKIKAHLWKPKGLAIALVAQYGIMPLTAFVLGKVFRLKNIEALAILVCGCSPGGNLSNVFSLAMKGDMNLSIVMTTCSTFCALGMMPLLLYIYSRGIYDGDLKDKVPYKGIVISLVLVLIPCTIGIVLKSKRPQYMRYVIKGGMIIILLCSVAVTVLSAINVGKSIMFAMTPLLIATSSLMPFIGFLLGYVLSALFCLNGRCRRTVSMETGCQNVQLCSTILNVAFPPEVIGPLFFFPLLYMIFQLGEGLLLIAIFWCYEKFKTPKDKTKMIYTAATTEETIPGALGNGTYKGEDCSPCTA

AUC(0-t) [1]: 322 ng·h/mL
Tmax [2]: 0.75 h
concentration at 6 h [3]: 38100 ng/mL
Structure (SMILES): COc1cc(C(=O)N2CCC3(CC2)CC(=O)c2nn(C(C)(C)C)cc2O3)cc(-c2ccc(C(=O)O)cc2)n1

IC50 [4]: > 20 µM
solubility thermodynamic at 24 h [5]: 8 µM (≈ 4.02 µg/mL)
IC50 [6]: > 20 µM
fraction unbound [7]: 0.006
fraction unbound [8]: 0.15
IC50 [9]: > 50 µM
IC50 [10]: 0.00753 µM
IC50 [14]: 0.00866 µM
uptake ratio at 1 µM [15]: 3.2
IC50 [16]: > 50 µM
half-life [18]: 11 h
IC50 [19]: > 50 µM
Activity [21]: Not Active
Cp(f) [22]: 119.4 nM
IC50 [23]: 11.7 µM
Ratio [24]: 132
dose excreted at 24 h [26]: 12%
Structure (SMILES): COc1cc(C(=O)N2CCC3(CC2)CC(=O)c2c(cnn2C(C)C)C3)cc(-c2ccc(C(=O)O)cc2)n1 [CLESACOSTAT]
Activity [11]: Non-Toxic
Activity [12]: Non-Toxic
IC50 [13]: 94 µM
Activity [17]: 30%
Activity [20]: Non-Toxic
inhibition (INH) [25]: Not Active
